The source made the active and inactive calls. The rule behind the calls is not given here.
Experiments:
P388 = test: Cytotoxicity against mouse P388 cells by tetrazolium-formazan assay; format: functional, cell-based
A549 = test: Cytotoxicity against human A549 cells by SRB assay; format: functional, cell-based
Bos taurus [1] = species: Bos taurus; test: Inhibition of calf thymus topoisomerase 1-mediated pBR322 relaxation at 100 uM after 30 mins by agarose gel electrophoresis
Method in brief: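 Topoisomerase I and compound were incubated 30 min at 37 °C in topo I buffer with 0.01% BSA. Reactions were stopped with SDS and loading dye, then run on 0.8% agarose in TAE for 35 min at 120 V, stained with ethidium bromide and imaged under UV.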

[2] = target: DNA topoisomerase 2-alpha (Homo sapiens) (UniProt P11388); test: Inhibition of human topoisomerase 2a-mediated kinetoplast decatenation at 100 uM after 30 mins by agarose gel electrophoresis
Method in brief: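 ATP-dependent kDNA decatenation by 1 unit human topo IIα. Incubated 30 min at 37 °C in 50 mM Tris-HCl pH 8, 150 mM NaCl, 10 mM MgCl2, 2 mM ATP and 0.5 mM DTT. Stopped with SDS, run on 0.8% agarose in TAE for 50 min at 120 V, stained with ethidium bromide and imaged under UV.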

[3] = Binding affinity to Poly(dGdC).Poly(dGdC) (unknown origin)
Method in brief: (§1)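 Fluorescence titration in 20 mM sodium phosphate pH 7.0 at 20 ± 1 °C. Compound held at 3 × 10^-6 M while polydeoxynucleotide was varied from 0 to 6.32 × 10^-5 M. Ka was obtained by nonlinear curve fitting of the data. The ratio line is the GC-polymer Ka divided by the AT-polymer Ka.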

[4] = Binding affinity to Poly(dAdT).Poly(dAdT) (unknown origin); method in brief: as §1
DNA [5] = test: Binding affinity to calf thymus DNA at 20 uM by circular dichroism analysis; format: nucleic-acid assay; conditions: Bos taurus
Method in brief: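 Circular dichroism spectra of compound with calf thymus DNA in 20 mM Tris-HCl pH 7.5 containing 1% DMSO (v/v). Recorded in a 1 cm quartz cell over 240–300 nm.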

DNA [6] = test: Binding affinity to calf thymus DNA at 20 uM after 1 hr by fluorimetric analysis; format: nucleic-acid assay; conditions: Bos taurus; 10 uM; in the assay text read “at 10 uM” for “at 20 uM”
Method in brief: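 Fluorescence quenching with increasing calf thymus DNA in 20 mM Tris-HCl pH 7.5 containing 1% DMSO (v/v). Mixtures were stirred for 1 h at 25 °C in the dark before each spectrum was recorded. Kb came from nonlinear fitting of fluorescence intensity against DNA concentration.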

[7] = Cytotoxicity against human LO2 cells by SRB assay; format: cell-based; conditions: L02
Bos taurus [8] = species: Bos taurus; test: Inhibition of calf thymus topoisomerase 1-mediated pBR322 relaxation at 200 uM after 30 mins by agarose gel electrophoresis
Method in brief: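 Topoisomerase I and compound incubated 30 min at 37 °C in topoisomerase I buffer with 0.01% BSA. Reactions were stopped with 10% SDS and loading dye. Products were resolved on a 0.8% agarose gel in TAE for 35 min at 120 V, stained with ethidium bromide at room temperature and photographed under UV.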

[9] = Selectivity ratio of Ka for Poly(dGdC).Poly(dGdC) (unknwon origin) to Ka for Poly(dAdT).Poly(dAdT) (unknown origin); method in brief: as §1
[10] = Binding affinity to 5'ATGCGCAT3'/3'TACGCGTA5' (unknown origin)
[11] = Binding affinity to 5'ACCCCT3'/3'TGGGGA5' (unknown origin)
[12] = Binding affinity to 5'TGGCGA3'/3'ACCGCT5' (unknown origin)
[13] = Binding affinity to 5'ACCGGT3'/3'TGGCCA5' (unknown origin)
[14] = Binding affinity to 5'ACGGCT3'/3'TGCCGA5'(unknown origin)
[15] = Binding affinity to 5'ACGCCT3'/3'TGCGGA5' (unknown origin)
[16] = Binding affinity to 5'TGCGCA3'/3'ACGCGT5' (unknown origin)
[17] = Binding affinity to 5'ACCCGT3'/3'TGGGCA5' (unknown origin)

Chain of DNA topoisomerase 2-alpha (Homo sapiens) (P11388 whole entry): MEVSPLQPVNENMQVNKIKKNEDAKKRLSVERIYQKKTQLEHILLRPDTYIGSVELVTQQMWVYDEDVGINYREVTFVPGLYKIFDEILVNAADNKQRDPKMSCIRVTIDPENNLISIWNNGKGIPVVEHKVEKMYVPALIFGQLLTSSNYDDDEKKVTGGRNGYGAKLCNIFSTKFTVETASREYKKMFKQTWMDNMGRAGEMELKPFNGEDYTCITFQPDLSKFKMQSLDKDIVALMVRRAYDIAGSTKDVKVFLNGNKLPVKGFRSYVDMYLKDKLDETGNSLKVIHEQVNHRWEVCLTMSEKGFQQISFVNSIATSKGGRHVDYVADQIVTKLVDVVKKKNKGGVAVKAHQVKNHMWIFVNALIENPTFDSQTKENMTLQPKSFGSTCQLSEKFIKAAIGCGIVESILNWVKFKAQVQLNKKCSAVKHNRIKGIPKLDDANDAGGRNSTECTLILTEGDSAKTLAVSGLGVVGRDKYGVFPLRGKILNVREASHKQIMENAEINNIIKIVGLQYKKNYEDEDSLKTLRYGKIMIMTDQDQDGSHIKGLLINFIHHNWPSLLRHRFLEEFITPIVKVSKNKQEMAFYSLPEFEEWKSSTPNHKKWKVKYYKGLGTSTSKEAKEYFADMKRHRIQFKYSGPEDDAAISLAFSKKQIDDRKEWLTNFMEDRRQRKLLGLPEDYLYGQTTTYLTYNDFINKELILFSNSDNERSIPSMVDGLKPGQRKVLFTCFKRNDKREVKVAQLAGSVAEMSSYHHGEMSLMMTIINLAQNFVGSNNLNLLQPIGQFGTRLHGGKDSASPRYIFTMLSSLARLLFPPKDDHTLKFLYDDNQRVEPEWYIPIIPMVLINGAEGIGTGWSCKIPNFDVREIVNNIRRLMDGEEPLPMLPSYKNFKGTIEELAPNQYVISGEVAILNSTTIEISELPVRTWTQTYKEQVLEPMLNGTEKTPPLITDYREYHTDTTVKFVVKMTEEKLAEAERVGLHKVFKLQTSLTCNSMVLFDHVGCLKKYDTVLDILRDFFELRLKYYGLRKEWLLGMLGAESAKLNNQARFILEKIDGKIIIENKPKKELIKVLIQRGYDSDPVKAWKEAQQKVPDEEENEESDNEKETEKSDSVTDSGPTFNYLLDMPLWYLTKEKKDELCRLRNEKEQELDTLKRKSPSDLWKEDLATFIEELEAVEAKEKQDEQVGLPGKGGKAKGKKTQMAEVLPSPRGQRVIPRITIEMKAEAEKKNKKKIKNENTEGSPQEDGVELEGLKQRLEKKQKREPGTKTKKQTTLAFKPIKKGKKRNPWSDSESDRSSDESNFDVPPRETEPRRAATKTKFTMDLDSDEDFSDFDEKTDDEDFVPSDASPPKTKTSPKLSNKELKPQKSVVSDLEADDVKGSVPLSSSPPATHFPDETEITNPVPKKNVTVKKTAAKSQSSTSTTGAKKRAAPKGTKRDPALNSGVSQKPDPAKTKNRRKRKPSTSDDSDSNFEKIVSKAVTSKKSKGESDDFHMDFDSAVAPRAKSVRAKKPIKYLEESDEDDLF

In the case of `CN(C)CCN1C(=O)c2cccc3c2c(cc2nc(-c4ccccc4)sc23)C1=O`, the IC50 (P388) is reported as 0.66 µM and the IC50 (A549) is reported as 0.085 µM.
With `COc1cc([C@@H]2c3cc4c(cc3[C@@H](O[C@@H]3O[C@@H]5CO[C@@H](C)O[C@H]5[C@H](O)[C@H]3O)[C@H]3COC(=O)[C@H]23)OCO4)cc(OC)c1O` the “Topoisomerase 1 relaxation inhibition (qualitative)” value (Bos taurus [1]) was “Active” and the “Inhibition (qualitative)” value [2] was “Active”.
In the case of `CN(C)CCN1C(=O)c2cccc3c2c(cc2c4ccccc4oc32)C1=O`, the Ka [3] is reported as 6.36 ×10⁶ /M, the Ka [4] is reported as 5 ×10⁶ /M and the “Topoisomerase 1 relaxation inhibition (qualitative)” value (Bos taurus [1]) is reported as “Active”. The “Inhibition (qualitative)” value [2] was “Active”, the Activity (DNA [5]) was “Active” and the Ka (DNA [6]) was 2.89 ×10⁵ /M. The IC50 [7] was 5 µM, the IC50 (P388) was 0.65 µM and the IC50 (A549) was 0.36 µM.
`CCCCN1C(=O)c2cccc3c2c(cc2c4ccccc4oc32)C1=O` gave an IC50 [7] greater than 100 µM, an IC50 (P388) greater than 100 µM and an IC50 (A549) of 1.4 µM.
In the case of `CN(C)CCN1C(=O)c2cccc3cc(N)cc(c23)C1=O` [AMONAFIDE], the “Inhibition (qualitative)” value [2] is reported as “Active” and the IC50 [7] is reported as 5 µM.
Work on `CN(C)CCN1C(=O)c2cccc3c2c(cc2nc(-c4ccc(Cl)cc4)oc23)C1=O` yielded an IC50 [7] greater than 100 µM, an IC50 (P388) of 20.1 µM and an IC50 (A549) of 72.4 µM.
For `COc1ccccc1-c1nc2cc3c4c(cccc4c2o1)C(=O)N(CCN(C)C)C3=O`, the IC50 [7] was 1.9 µM, the IC50 (P388) was 1.3 µM and the IC50 (A549) was 0.89 µM.
In the case of `CC[C@@]1(O)C(=O)OCc2c1cc1n(c2=O)Cc2cc3ccccc3nc2-1`, the inhibition (Bos taurus [8]) is reported as “Active”.
`CN(C)CCN1C(=O)c2cccc3c2c(cc2nc(-c4ccccc4)oc23)C1=O` showed an IC50 [7] of 3 µM, an IC50 (P388) of 2.5 µM and an IC50 (A549) of 0.53 µM.
For `O=c1c2ccc3sc4ccccc4c4ccc(c(=O)n1CCN1CCNCC1)c2c34`, the IC50 (P388) was greater than 100 µM and the IC50 (A549) was 100 µM.
In the case of `COc1ccc(-c2nc3cc4c5c(cccc5c3o2)C(=O)N(CCN(C)C)C4=O)cc1`, the IC50 [7] is reported as 3.4 µM, the IC50 (P388) is reported as 1.29 µM and the IC50 (A549) is reported as 6.6 µM.
Work on `CN(C)CCN1C(=O)c2cccc3c2c(cc2c4ccccc4sc32)C1=O` yielded a Selectivity ratio [9] of 10, a Ka [3] of 7.6 ×10⁷ /M and a Ka [4] of 8 ×10⁶ /M. The “Topoisomerase 1 relaxation inhibition (qualitative)” value (Bos taurus [1]) was “Active”, the “Inhibition (qualitative)” value [2] was “Active” and the Activity (DNA [5]) was “Active”. It also gave a Ka (DNA [6]) of 1.1 ×10⁵ /M and an IC50 [7] of 0.9 µM.
`CN(C)CCCn1c(=O)c2ccc3sc4ccccc4c4ccc(c1=O)c2c34` gave an IC50 (P388) of 0.63 µM and an IC50 (A549) of 0.19 µM.
`CN(C)CCn1c(=O)c2ccc3oc4ccccc4c4ccc(c1=O)c2c34` showed a Ka [10] of 8 ×10⁴ /M, a Ka [11] of 1.72 ×10⁵ /M and a Ka [12] of 8.4 ×10⁴ /M. For the same compound, the Ka [13] was 1.12 ×10⁵ /M, the Ka [14] was 5.9 ×10³ /M and the Ka [15] was 6.9 ×10³ /M. The Ka [16] was 1.28 ×10⁵ /M, the Ka [17] was 1.2 ×10⁴ /M and the Ka [3] was 6.89 ×10⁵ /M. For the same compound, the Ka [4] was 1.32 ×10⁵ /M, the “Topoisomerase 1 relaxation inhibition (qualitative)” value (Bos taurus [1]) was “Active” and the “Inhibition (qualitative)” value [2] was “Active”. For the same compound, the Activity (DNA [5]) was “Active”, the Ka (DNA [6]) was 1.45 ×10⁵ /M and the IC50 [7] was 4.1 µM. It also gave an IC50 (P388) of 1.11 µM and an IC50 (A549) of 0.61 µM.
Work on `CN(C)CCCN1C(=O)c2cccc3c2c(cc2c4ccccc4oc32)C1=O` yielded an IC50 [7] of 6.6 µM, an IC50 (P388) of 0.17 µM and an IC50 (A549) of 0.74 µM.
`CCCCn1c(=O)c2ccc3sc4ccccc4c4ccc(c1=O)c2c34` showed an IC50 (P388) of 1.2 µM and an IC50 (A549) of 0.87 µM.
In the case of `CN(C)CCCn1c(=O)c2ccc3oc4ccccc4c4ccc(c1=O)c2c34`, the IC50 [7] is reported as 10.3 µM, the IC50 (P388) is reported as 3.5 µM and the IC50 (A549) is reported as 98.3 µM.
In the case of `CN(C)CCN1C(=O)c2cccc3c2c(cc2nc(-c4ccc([N+](=O)[O-])cc4)oc23)C1=O`, the IC50 [7] is reported as greater than 100 µM, the IC50 (P388) is reported as 100 µM and the IC50 (A549) is reported as 17.8 µM.
`CN(C)CCn1c(=O)c2ccc3sc4ccccc4c4ccc(c1=O)c2c34` gave a Ka [10] of 4.76 ×10⁵ /M, a Ka [11] of 1.89 ×10⁵ /M and a Ka [12] of 2.13 ×10⁵ /M. For the same compound, the Ka [13] was 4 ×10⁵ /M, the Ka [14] was 3 ×10⁴ /M and the Ka [15] was 1.92 ×10⁵ /M. It also gave a Ka [16] of 3.33 ×10⁶ /M, a Ka [17] of 9.09 ×10⁵ /M and a Selectivity ratio [9] of 10. For the same compound, the Ka [3] was 4.76 ×10⁶ /M, the Ka [4] was 4.48 ×10⁵ /M and the “Topoisomerase 1 relaxation inhibition (qualitative)” value (Bos taurus [1]) was “Active”. The “Inhibition (qualitative)” value [2] was “Active”, the Activity (DNA [5]) was “Active” and the Ka (DNA [6]) was 9.7 ×10⁴ /M. For the same compound, the IC50 [7] was 4.1 µM.
`COc1ccc(-c2nc3cc4c5c(cccc5c3s2)C(=O)N(CCN(C)C)C4=O)cc1` gave an IC50 (P388) of 0.43 µM and an IC50 (A549) of 0.016 µM.
With `O=c1c2ccc3oc4ccccc4c4ccc(c(=O)n1CCN1CCNCC1)c2c34` the IC50 [7] was 11.5 µM, the IC50 (P388) was 4.52 µM and the IC50 (A549) was 28.9 µM.
For `Cc1ccc(-c2nc3cc4c5c(cccc5c3o2)C(=O)N(CCN(C)C)C4=O)cc1`, the IC50 [7] was 6.7 µM, the IC50 (P388) was 19.3 µM and the IC50 (A549) was 34.7 µM.
`O=C1c2cccc3c2c(cc2c4ccccc4sc32)C(=O)N1CCN1CCNCC1` gave an IC50 (P388) of 72.4 µM and an IC50 (A549) of 11.8 µM.
`Cc1ccc(-c2nc3cc4c5c(cccc5c3s2)C(=O)N(CCN(C)C)C4=O)cc1` showed an IC50 (P388) of 0.62 µM and an IC50 (A549) of 0.42 µM.
`CCCCn1c(=O)c2ccc3oc4ccccc4c4ccc(c1=O)c2c34` gave an IC50 [7] greater than 100 µM, an IC50 (P388) greater than 100 µM and an IC50 (A549) of 5.39 µM.
With `CN(C)CCCN1C(=O)c2cccc3c2c(cc2c4ccccc4sc32)C1=O` the IC50 (P388) was 0.32 µM and the IC50 (A549) was 0.25 µM.
With `CCCCN1C(=O)c2cccc3c2c(cc2c4ccccc4sc32)C1=O` the IC50 (P388) was 0.74 µM and the IC50 (A549) was 1.35 µM.
